Experimental data published in ChEMBL document CHEMBL1177863, “Diorganotin(IV) derivatives of ONO tridentate Schiff base: synthesis, crystal structure, in vitro antimicrobial, anti-leishmanial and DNA binding studies” (Eur J Med Chem, 2010).
Converted amounts (≈) assume the structure as drawn.

Tests used:
Aspergillus flavus = experiment: Antifungal activity against Aspergillus flavus ATCC 1030 at 200 ug/ml by agar tube dilution test; format: functional
Trichophyton longifusum = experiment: Antifungal activity against Trichophyton longifusum ATCC 22397 at 200 ug/ml by agar tube dilution test; format: functional
Leishmania major = experiment: Antileishmanial activity against Leishmania major MHOM/PK/88/DESTO promastigotes by alamar blue assay; format: functional, organism-based
Nakaseomyces glabratus = experiment: Antifungal activity against Candida glabrata ATCC 90030 at 200 ug/ml by agar tube dilution test; format: functional
Fusarium solani = experiment: Antifungal activity against Fusarium solani ATCC 11712 at 200 ug/ml by agar tube dilution test; format: functional
Candida albicans = experiment: Antifungal activity against Candida albicans ATCC 2192 at 200 ug/ml by agar tube dilution test; format: functional
Microsporum canis = experiment: Antifungal activity against Microsporum canis ATCC 9865 at 200 ug/ml by agar tube dilution test; format: functional
[1] = Toxicity against Artemia salina nauplii larvae; format: organism-based; conditions: in vivo, read-out: LD50 (the source's name)
Method in brief: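 Brine shrimp lethality bioassay. LD50 was derived from the mortality data by Finney's probit analysis.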

Bacillus subtilis = experiment: Antibacterial activity against Bacillus subtilis ATCC 11774 […] by agar well-diffusion method; format: functional
Method in brief: (§1)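 Test compounds dissolved in DMSO at 1 mg mL-1 and applied in agar wells; imipenem reference at 10 mg/disc. Inhibition zone diameter was read and graded as 3-6 mm non-significant, 7-9 mm low, 10-12 mm good, and >12 mm significant.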

Pseudomonas aeruginosa = experiment: Antibacterial activity against Pseudomonas aeruginosa ATCC 10145 […] by agar well-diffusion method; format: functional; method in brief: as §1
Escherichia coli = experiment: Antibacterial activity against Escherichia coli ATCC 11229 […] by agar well-diffusion method; format: functional; method in brief: as §1
Shigella flexneri = experiment: Antibacterial activity against Shigella flexneri ATCC 10782 […] by agar well-diffusion method; format: functional; method in brief: as §1
Salmonella enterica = experiment: Antibacterial activity against Salmonella typhi ATCC 10749 at 10 mg/disk by agar well-diffusion method; format: functional, Salmonella enterica subsp. enterica serovar Typhi
Method in brief: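 Agar well-diffusion assay with compounds at 1 mg mL-1 in DMSO. Imipenem served as the reference disc. The read-out is the inhibition zone diameter in mm, graded as 3-6 non-significant, 7-9 low, 10-12 good and >12 significant.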

Staphylococcus aureus = experiment: Antibacterial activity against Staphylococcus aureus ATCC 25923 […] by agar well-diffusion method; format: functional; method in brief: as §1

Q: With O=CN/N=C/c1ccccc1O as the compound, how does the inhibition at 200 µg/mL (Aspergillus flavus) read?
A: The inhibition at 200 µg/mL was 40%.

Q: What about the inhibition at 200 µg/mL (Trichophyton longifusum) of the same compound?
A: The inhibition at 200 µg/mL was 0%.

Q: What about the IC50 (Leishmania major) of the same compound?
A: The IC50 was 24 µg/mL (≈ 146 µM).

Q: And the inhibition at 200 µg/mL (Nakaseomyces glabratus)?
A: The inhibition at 200 µg/mL was 0%.

Q: And the inhibition at 200 µg/mL (Fusarium solani)?
A: Its inhibition at 200 µg/mL is 0%.

Q: What about the inhibition at 200 µg/mL (Candida albicans) of the same compound?
A: Its inhibition at 200 µg/mL is 0%.

Q: What about the inhibition at 200 µg/mL (Microsporum canis) of the same compound?
A: Its inhibition at 200 µg/mL is 0%.

Q: Which LC50 [1] does the source give for COc1cc([C@@H]2c3cc4c(cc3[C@@H](O[C@@H]3O[C@@H]5CO[C@@H](C)O[C@H]5[C@H](O)[C@H]3O)[C@H]3COC(=O)[C@H]23)OCO4)cc(OC)c1O [ETOPOSIDE] here?
A: Its LC50 is 7.46 µg/mL (≈ 12.7 µM).

Q: Which “diameter of the inhibition zone (DIZ)” value (Bacillus subtilis) does the source give for C[C@@H](O)[C@H]1C(=O)N2C(C(=O)O)=C(SCCNC=N)C[C@H]12 [IMIPENEM ANHYDROUS] here?
A: The value was 37 mm.

Q: What about the “diameter of the inhibition zone (DIZ)” value (Pseudomonas aeruginosa) of the same compound?
A: The value was 32 mm.

Q: And the “diameter of the inhibition zone (DIZ)” value (Escherichia coli)?
A: Its value is 30 mm.

Q: And the “diameter of the inhibition zone (DIZ)” value (Shigella flexneri)?
A: Its value is 36 mm.

Q: What about the “diameter of the inhibition zone (DIZ)” value (Salmonella enterica) of the same compound?
A: The value was 30 mm.

Q: What about the “diameter of the inhibition zone (DIZ)” value (Staphylococcus aureus) of the same compound?
A: Its value is 26 mm.
